Wee1 stabilizer: blocks degradation of human Wee1 kinase. P30291. HeLa Luc-Wee1K328M stability, luciferase luminescence; 100% = proteasome inhibitor MG132 effect. reporter increase, % at 5 µM. 220,000 tested, 1.2% active;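 active = activation above the mean of all tested compounds plus 3 SD, set per screening run, cut at about 8.8% in these data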;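 note: cells exposed to compound for 20 h before luminescence read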
PHOSPHO1 inh: inhibitors of human PHOSPHO1 phosphatase. inhibition, % at 13.3 µM. 290,000 tested, 1.1% active. recombinant PHOSPHO1, absorbance phosphatase assay; in the data active = inhibition above about 60%
HMGR II inh: blocks class II HMG-CoA reductase of Enterococcus faecalis | purified E. faecalis HMGR, NADPH absorbance 340 nm kinetic | inhibition, % at 10 µM | 190,000 tested, 0.41% active;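 active = inhibition above a set limit, the median over all tested compounds plus 3 SD, cut at about 9.5% in these data; inconclusive = no clear call, values can overlap the other calls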;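 note: enzyme runs in reverse so mevalonate oxidation gives rising NADPH absorbance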
Runt-CBFb FRET: Runt domain-CBFb interaction inhibition. AID 1496. Cerulean-Runt/Venus-CBFb FRET ratio 530/480, 1 h. inhibition, % at 20 µM. Q01196+Q13951. 220,000 tested, 0.46% active;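 active = inhibition over about 50% at 20 µM in the single-dose screen, limit read from the data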
Target sequence (Q01196 whole entry, looked up, the tested form may be a part): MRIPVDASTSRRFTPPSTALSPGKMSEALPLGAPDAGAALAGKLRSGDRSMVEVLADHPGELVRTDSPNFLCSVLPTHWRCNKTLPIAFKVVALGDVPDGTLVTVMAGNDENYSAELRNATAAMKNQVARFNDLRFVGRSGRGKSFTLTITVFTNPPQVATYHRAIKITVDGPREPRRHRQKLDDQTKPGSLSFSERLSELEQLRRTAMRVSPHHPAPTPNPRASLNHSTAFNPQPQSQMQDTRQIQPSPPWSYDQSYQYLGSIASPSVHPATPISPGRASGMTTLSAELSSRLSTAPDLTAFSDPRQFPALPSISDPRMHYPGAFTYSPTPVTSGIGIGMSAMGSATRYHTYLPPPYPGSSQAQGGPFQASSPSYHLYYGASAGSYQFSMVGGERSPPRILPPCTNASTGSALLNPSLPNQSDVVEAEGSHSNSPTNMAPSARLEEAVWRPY
Target sequence (Q13951 whole entry, looked up, the tested form may be a part): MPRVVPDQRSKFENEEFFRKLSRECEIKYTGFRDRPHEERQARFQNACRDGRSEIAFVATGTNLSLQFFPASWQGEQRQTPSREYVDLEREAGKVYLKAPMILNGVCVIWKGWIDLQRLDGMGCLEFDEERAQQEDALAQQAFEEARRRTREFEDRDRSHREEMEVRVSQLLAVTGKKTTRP
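Doses: 20 µM compound in 1% DMSO | Material: Cerulean-labeled Runt domain protein | Amount: Each fluorescent fusion protein 100 nM | Schedule: Two 1 h room-temperature incubations shielded from light | Measured by: FRET fluorescence | Evaluation: Loss of energy transfer signal | Controls: Unlabeled CBFb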
RanGTP-Imp inh: disruptors of Ran-importin-beta complex formation – biochemical, FRET, CFP-Ran, YFP-importin-beta, homogeneous, primary screen; cell-free CFP-Ran/YFP-importin-beta FRET ratio; inhibition, % (concentration not given with the values); 300,000 tested, 1.1% active;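 active = more than half of the replicate wells show a fall in the fluorescence ratio signal beyond about 16%, limit read from the data, passing the limit was not always enough; inconclusive = exactly half of the replicate wells pass the set limit; inactive = fewer than half of replicates pass the limit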
Runt-SMMHC FRET: Runt domain-CBFb-SMMHC interaction inhibition | 220,000 tested, 0.74% active | Q01196+Q13951 | Cerulean-Runt/Venus-CBFb-SMMHC FRET ratio 530/480, 1 h | inhibition, % at 20 µM | AID 1434;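 active = mean inhibition across duplicate retests at 20 µM reaching about 50%, limit read from the data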;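 note: inhibitors lower the FRET ratio by blocking Runt binding to CBFb-SMMHC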
A number is an active result; – = inactive; ? = inconclusive; · = no result shown. An excerpt weighted towards active compounds, which were near 3.4% of everything screened.

SMILES	Wee1 stabilizer	PHOSPHO1 inh	HMGR II inh	Runt-CBFb FRET	RanGTP-Imp inh	Runt-SMMHC FRET
Cc1nn(Cc2ccc([N+](=O)[O-])cc2)c(=O)n1-c1ccc(Cl)cc1	–	–	–	–	–	–
CCC1C(=O)NCCN1C(=O)c1ccc2nc(Cc3cccc(Cl)c3)oc2c1 (stereo unspecified)	·	–	·	·	–	·
Cc1ccc(C)c(N2CCN(C(=O)CCn3c(=S)[nH]c4cc5c(cc4c3=O)OCO5)CC2)c1	–	70	–	–	–	–
COc1cc(OC)c(N(C)S(=O)(=O)c2cccc(C(=O)OCC(=O)NCc3ccco3)c2)cc1Cl	–	–	–	–	–	–
Nc1ccc2c(c1)C(=O)C(=O)c1ccccc1-2	–	62	–	–	–	–
O=C(CSc1nc2ccccc2o1)c1cc2ccccc2oc1=O	–	–	–	–	·	–
COc1cccc(NC(=S)NNC(=O)Cn2nc([N+](=O)[O-])cc2C)c1	–	–	–	–	–	–
O=C(N/N=C/c1c(O)n(-c2ccc(Cl)cn2)c(=O)c2ccccc12)c1ccncc1	–	–	–	–	–	85.5
CCN(/N=C/c1ccc(Cl)cc1)c1cc(=O)n(C)c(=O)[nH]1	–	–	–	–	–	–
Cc1cccc(NCc2ccc(O)c3ncccc23)c1	–	–	–	–	–	–
CCN(CC)S(=O)(=O)c1ccc(NC(=O)Cn2c(=O)sc3ccccc32)cc1	9.2	–	–	–	?	–
O=C(/C=C/c1c[nH]c2ccccc12)c1ccccc1	–	–	–	–	55.2	–
CCCCNC(=O)C(C#N)c1nc2ccccc2nc1N1CCCC1 (stereo unspecified)	–	–	–	–	34	67
O=C(/C=C/c1ccccc1)NCC(=O)N/N=C/c1ccccc1[N+](=O)[O-]	–	–	–	–	–	–
O=C(CS(=O)(=O)c1ccccc1)NCc1ccco1	–	–	–	–	·	–
N=c1c(S(=O)(=O)c2ccc(Cl)cc2)cc2c(=O)n3ccccc3nc2n1CCc1ccccc1	·	–	·	·	50	·
CCCCNCc1nc2ccccc2c(=O)[nH]1	8.9	–	–	–	–	–
COc1cc(NC(=O)NCC2CCN(Cc3ccccc3F)CC2)cc(OC)c1	·	–	·	·	–	·
CCOC(=O)N1CCC(N2C(=O)c3ccccc3C2=O)CC1	–	99	–	–	–	–
Cc1ccc(S(=O)(=O)C(C#N)c2nc3ccccc3nc2OCCO)cc1 (stereo unspecified)	–	–	–	–	26	–
COc1ccc(C2C3=C(CC(C)(C)CC3=O)N(CCN3CCOCC3)C3=C2C(=O)CC(C)(C)C3)cc1	–	–	·	91	71	81
Cc1cc(C)cc(NC(=O)/C(C#N)=C/c2cn(CC(=O)NCc3ccco3)c3ccccc23)c1	–	–	–	–	82	–
Cc1cccn2c(=O)c3cc(C#N)c(=N)n(CCN4CCOCC4)c3nc12	–	–	–	75.9	86.5	93.9
O=C(COc1cccnc1[N+](=O)[O-])N1CCc2ccccc2C1	–	61	–	–	–	–
Cc1nnc(SCc2ccccc2)n(N)c1=O	–	–	–	–	–	–
SMILES	Wee1 stabilizer	PHOSPHO1 inh	HMGR II inh	Runt-CBFb FRET	RanGTP-Imp inh	Runt-SMMHC FRET
Cn1c(=O)c(Oc2ccc(F)cc2)c(O)c2ccccc21	–	–	–	–	–	–
CC(C)(C)SCCNC(=O)c1ccc(NS(C)(=O)=O)cc1	–	–	–	–	–	–
Cc1ccc(NC(=S)NNC(=O)Cn2nc([N+](=O)[O-])cc2C)cc1	–	96	–	–	–	–
NS(=O)(=O)c1cc(C(=O)NCC2CCCCC2)ccc1Cl	·	–	·	·	–	·
CC(Nc1c([N+](=O)[O-])c(=O)oc2ccccc12)c1ccccc1 (stereo unspecified)	–	61	·	–	–	–
O=C(Nc1c(Cl)ccc2nsnc12)c1ccc([N+](=O)[O-])o1	·	–	·	·	?	·
O=C(O)c1cc(-c2ccc(Br)s2)nc2ccccc12	·	–	·	·	18.4	·
O=C(N/C(=C\c1cccc([N+](=O)[O-])c1)C(=O)N1CCOCC1)c1ccco1	·	–	·	·	–	·
CCOC(=O)N1CCN(c2ccc(Cl)cc2)CC1	–	–	–	–	–	–
O=C(C1CCN(S(=O)(=O)c2cccc3nsnc23)CC1)N1CCCc2ccccc21	–	60	–	–	–	–
COC(=O)C1=C(C)NC(=S)NC1c1ccc(OCC(=O)N2CCCCC2)c(OC)c1 (stereo unspecified)	·	–	·	·	–	·
COc1ccc(C2c3ccc(O)cc3Oc3ncn(CC(C)C)c(=N)c32)cc1 (stereo unspecified)	–	–	·	–	–	62.4
COc1ccc(C2NC(C(=O)O)CS2)cc1COCC(F)(F)F (stereo unspecified)	–	·	–	·	–	·
COC(=O)C1=CN(C2CC2)C=C(C(=O)OC)C1c1ccccc1OC	–	–	–	105	32	–
COC(=O)Cn1c(=O)sc2ccccc21	10.1	–	–	–	–	–
CN1CCc2c(sc3nc(NCCO)n(-c4cccc(Cl)c4)c(=O)c23)C1	·	–	·	·	92.2	·
CCc1ccc(/C=C2\Oc3cc(OC(=O)N4CCOCC4)ccc3C2=O)cc1	–	–	–	–	–	–
CCOC(=O)C1=C(CSc2nc3c(cc2C#N)CN(C)CC3)OC(N)=C(C#N)C1c1ccc(F)cc1 (stereo unspecified)	–	67	–	–	19	63
Cc1cccc(Nc2ncnc(N)c2[N+](=O)[O-])n1	–	–	–	–	–	–
CCn1c(SCc2cccc(C)c2)nnc1-c1ccc(C)cc1	–	68.9	–	–	–	–
COc1ccc(Cl)cc1NC(=O)CN(c1ccccc1)S(=O)(=O)N(C)C	–	–	16.7	–	–	–
Cc1ccc(-c2nn(-c3ccc(F)cc3)cc2C(=O)NCC2CCCO2)cc1 (stereo unspecified)	·	·	·	·	–	·
CCCc1ccc2oc(C(=O)NCCCN3CCOCC3)c(C)c2c1	·	–	·	·	–	·
COc1ccc(S(=O)(=O)C(C#N)c2nc3ccccc3nc2N2CCCCC2)cc1 (stereo unspecified)	–	100	–	–	?	–
CCOc1ccc(C(C)=O)cc1CSc1nnc(-c2ccoc2C)n1N	–	75.3	–	–	–	–
SMILES	Wee1 stabilizer	PHOSPHO1 inh	HMGR II inh	Runt-CBFb FRET	RanGTP-Imp inh	Runt-SMMHC FRET
CC(C)n1nccc1NC(=O)Nc1ccccc1	·	–	·	·	–	·
CCCOP(=O)(OCCC)c1nc(-c2ccccc2)oc1NCc1ccccc1	–	–	17	–	–	–
Oc1ccccc1N1CCN(c2nnnn2-c2ccccc2)CC1	–	–	·	–	–	–
NC(=O)CC(NC(=O)c1ccccc1)c1ccc(NCCc2ccc(F)cc2)c([N+](=O)[O-])c1 (stereo unspecified)	·	–	·	–	–	–
CC1CCN(C(=O)CN2C(=O)c3ccccc3S2(=O)=O)CC1	9.3	–	–	–	–	–
COc1ccccc1-n1cnnc1SCC(=O)N1CCOCC1	·	–	·	·	–	·
CCn1c(COc2ccc(OC)cc2)nc2ccccc21	8.8	–	–	·	–	–
Nn1c(SCC(=O)Nc2ccc3c(c2)OCCO3)nnc(CCC(=O)O)c1=O	·	–	·	·	–	·

Screening results (PubChem)
